Assay results as given in ChEMBL document CHEMBL2331243, “Discovery and mechanism study of SIRT1 activators that promote the deacetylation of fluorophore-labeled substrate” (J Med Chem, 2013).
Calls of active or inactive are those of the source. The calls are words filed in the database; no cut-off is given here.

Legend:
[1] = biological target: T1, NAD-dependent protein deacetylase sirtuin-1 (Homo sapiens) (UniProt Q96EB6); assay: Activation of N-terminal His6-tagged SIRT1 (156 to 664 amino acid residues) (unknown origin) expressed in Escherichia coli BL21(DE3) using ac-RHKKac-AMC as substrate at 50 uM after 45 mins by fluorimetric analysis relative to control
T1 sequence (whole entry): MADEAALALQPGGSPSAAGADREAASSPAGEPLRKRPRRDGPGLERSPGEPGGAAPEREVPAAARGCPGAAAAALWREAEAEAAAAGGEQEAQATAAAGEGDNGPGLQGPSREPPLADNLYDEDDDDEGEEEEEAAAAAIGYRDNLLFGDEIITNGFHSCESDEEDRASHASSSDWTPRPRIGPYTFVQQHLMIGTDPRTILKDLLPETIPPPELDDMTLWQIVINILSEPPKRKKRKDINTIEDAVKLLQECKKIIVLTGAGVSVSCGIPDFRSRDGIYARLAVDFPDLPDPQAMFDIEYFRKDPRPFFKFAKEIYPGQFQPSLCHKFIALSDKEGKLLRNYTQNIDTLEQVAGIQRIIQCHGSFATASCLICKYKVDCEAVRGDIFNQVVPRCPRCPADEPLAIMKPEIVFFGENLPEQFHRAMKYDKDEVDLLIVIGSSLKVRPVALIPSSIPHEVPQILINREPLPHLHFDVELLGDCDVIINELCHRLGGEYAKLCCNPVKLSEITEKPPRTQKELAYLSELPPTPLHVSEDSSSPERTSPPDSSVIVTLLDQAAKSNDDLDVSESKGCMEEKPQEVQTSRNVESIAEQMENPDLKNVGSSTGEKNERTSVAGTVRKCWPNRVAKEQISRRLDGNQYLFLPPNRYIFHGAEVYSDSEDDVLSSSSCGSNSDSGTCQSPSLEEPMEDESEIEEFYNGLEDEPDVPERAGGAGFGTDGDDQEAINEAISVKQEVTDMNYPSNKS
Procedure, shortened: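 Fluorogenic deacetylation screen: 1 μM SIRT1 with 750 μM NAD⁺ and 31.25 μM ac-RHKK_ac-AMC in Tris buffer (25 mM Tris, 137 mM NaCl, 2.7 mM KCl, 1 mM MgCl₂, pH 8.0). Compounds at 50 μM from DMSO stocks; DMSO alone as blank. Trypsin then releases AMC from deacetylated peptide; fluorescence read at 340/490 nm.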

[2] = biological target: T2, NAD-dependent protein deacetylase sirtuin-1 (Homo sapiens, UniProt Q96EB6); assay: Activation of N-terminal His6-tagged SIRT1 (156 to 664 amino acid residues) (unknown origin) expressed in Escherichia coli BL21(DE3) using ac-RHKKac-AMC as substrate after 45 mins by fluorometric analysis
T2 sequence (Q96EB6 whole entry): T1 sequence (whole entry)

[3] = biological target: T3, NAD-dependent protein deacetylase sirtuin-2 (Homo sapiens) (UniProt Q8IXJ6); assay: Activation of at N-terminal GST-tagged SIRT2 (34 to 356 amino acid residues) (unknown origin) expressed in Escherichia coli BL21(DE3) using ac-RHKKac-AMC as substrate at 50 uM after 45 mins by fluorometric analysis relative to control
T3 sequence (whole entry): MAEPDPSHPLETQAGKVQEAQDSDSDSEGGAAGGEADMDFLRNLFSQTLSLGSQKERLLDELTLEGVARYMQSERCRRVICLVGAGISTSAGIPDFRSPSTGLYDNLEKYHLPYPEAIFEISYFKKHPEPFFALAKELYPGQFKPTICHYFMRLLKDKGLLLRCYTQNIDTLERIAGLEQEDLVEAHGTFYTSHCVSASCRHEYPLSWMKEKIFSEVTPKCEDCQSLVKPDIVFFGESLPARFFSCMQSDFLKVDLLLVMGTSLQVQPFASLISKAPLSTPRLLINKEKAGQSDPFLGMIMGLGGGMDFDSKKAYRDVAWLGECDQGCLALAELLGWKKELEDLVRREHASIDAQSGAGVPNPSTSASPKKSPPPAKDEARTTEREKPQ
Procedure, shortened: (§1)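 Fluorescent deacetylation assay in 25 mM Tris, 137 mM NaCl, 2.7 mM KCl, 1 mM MgCl₂, pH 8.0, with 750 μM NAD⁺ and 31.25 μM ac-RHKK_ac-AMC. Enzyme was 3.6 μM SIRT3 or 4.2 μM GST-SIRT2, set to match SIRT1 activity. Trypsin released AMC from the deacetylated peptide, read at ex 340 / em 490 nm. Compounds were added from DMSO (DMSO as blank): single point at 50 μM, or 3-fold DMSO dilution series. EC1.5 (concentration giving 50% activity increase) and maximum activation were fitted to a dose–response function.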

[4] = biological target: T4, NAD-dependent protein deacetylase sirtuin-2 (Homo sapiens, UniProt Q8IXJ6); assay: Activation of at N-terminal GST-tagged SIRT2 (34 to 356 amino acid residues) (unknown origin) expressed in Escherichia coli BL21(DE3) using ac-RHKKac-AMC as substrate after 45 mins by fluorometric analysis; procedure, shortened: as §1
T4 sequence (Q8IXJ6 whole entry): T3 sequence (whole entry)

[5] = biological target: T1, NAD-dependent protein deacetylase sirtuin-1 (Homo sapiens); assay: Activation of SIRT1 in human MCF7 cells assessed as reduction in doxorubicin-induced acetyl-p53 level up to 100 uM after 6 hrs by Western blotting analysis; type: cell-based
Procedure, shortened: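 MCF-7 cells were seeded at 1 × 10⁵ per well in DMEM with 10% FCS and grown 24 h at 37 °C, 5% CO₂. Graded compound concentrations were added together with 0.1 μM TSA and 5 μM doxorubicin for 6 h. Lysate (50 μg protein) was run on a 9% gel and blotted with an anti-acetyl-p53 (Lys382) polyclonal antibody at 4 °C overnight, then HRP anti-rabbit IgG with chemiluminescence.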

[6] = biological target: T1, NAD-dependent protein deacetylase sirtuin-1 (Homo sapiens); assay: Activation of N-terminal His6-tagged SIRT1 (156 to 664 amino acid residues) (unknown origin) expressed in Escherichia coli BL21(DE3) using ac-RHKKac-NH2 as substrate after 45 mins by HPLC analysis

| Compound | max activation [1] | EC50 [2] | also measured |
| --- | --- | --- | --- |
| O=C(Nc1ccccc1-c1cn2c(CN3CCNCC3)csc2n1)c1cnc2ccccc2n1 | 781% |  |  |
| O=C(Nc1ccccc1-c1cn2c(CN3CCNCC3)csc2n1)c1ccncn1 | 270% | 1.7 µM |  |
| O=C(N/N=C/c1cc(Br)c(O)c(Br)c1O)c1cc2ccccc2cc1O | 375% | 4.5 µM |  |
| O=C(Nc1ccccc1-c1cn2c(CN3CCNCC3)csc2n1)c1cc2ccccc2o1 | 381% | 0.61 µM |  |
| COc1c(/C=N/NC(=O)c2ccc(-c3ccccc3)cc2)cc(Br)c(O)c1Br | 191% | 18.1 µM |  |
| O=C(Nc1ccccc1-c1cn2c(CN3CCNCC3)csc2n1)c1cccc2cccnc12 | 208% | 45 µM |  |
| O=C(Nc1ccccc1-c1cn2c(CN3CCNCC3)csc2n1)c1ccc2ccccc2n1 | 440% | 0.99 µM |  |
| COc1cc(OC)cc(C(=O)N/N=C/c2cc(Br)c(O)c(Br)c2O)c1 | 112% |  |  |
| O=C(N/N=C/c1cc(Br)c(O)c(Br)c1O)c1ccc2ncccc2c1 | 239% | 55.2 µM |  |
| Cc1ccc(C(=O)N/N=C/c2cc(Br)c(O)c(Br)c2O)cc1 | 161% | 9.6 µM |  |
| COc1c(Br)cc(/C=N/NC(=O)c2ccc3cc(Br)ccc3c2)c(O)c1Br | 119% |  |  |
| O=C(N/N=C/c1cc(Br)c(O)c(Br)c1O)c1ccc(-c2ccc3c(c2)OCO3)cc1 | 380% | 3.4 µM |  |
| O=C(Nc1ccccc1-c1cn2c(CN3CCNCC3)csc2n1)C1CCCC1 | 383% | 130 µM |  |
| O=C(N/N=C/c1cc(Br)c(O)c(Br)c1O)c1ccc(-c2cccnc2)cc1 | 314% | 2 µM |  |
| O=C(N/N=C/c1cc(Br)c(O)c(Br)c1O)c1ccc(-c2ccncc2)cc1 | 390% | 1.6 µM |  |
| O=C(N/N=C/c1ccc(O)cc1O)c1ccc(-c2ccccc2)cc1 | 157% | 10.4 µM |  |
| N#Cc1ccc(O)c(-c2ccc(C(=O)N/N=C/c3cc(Br)c(O)c(Br)c3O)cc2)c1 | 196% | 3.7 µM |  |
| O=C(N/N=C/c1cc(Br)c(O)c(Br)c1O)c1ccc(-c2ccco2)cc1 | 374% | 2.1 µM |  |
| O=C(Nc1ccccc1-c1cn2c(CN3CCNCC3)csc2n1)c1ccccc1 | 322% | 25 µM |  |
| O=C(N/N=C/c1cc(Br)c(O)c(Br)c1O)c1ccc2c(c1)Cc1ccccc1-2 | 212% | 5.4 µM | max activation [3]: 206%; EC50 [4]: 16.5 µM |

| Compound | max activation [1] | EC50 [2] | also measured |
| --- | --- | --- | --- |
| COc1cccc(C(=O)Nc2ccccc2-c2cn3c(CN4CCNCC4)csc3n2)c1 | 928% | 3.7 µM |  |
| O=C(N/N=C/c1cc(Br)c(O)c(Br)c1O)c1ccc2cc(-c3ccco3)ccc2c1 | 267% | 2.6 µM |  |
| N#Cc1ccc2cc(C(=O)N/N=C/c3cc(Br)c(O)c(Br)c3O)ccc2c1 | 433% | 4.4 µM |  |
| O=C(Cc1ccccc1)Nc1ccccc1-c1cn2c(CN3CCNCC3)csc2n1 | 130% | 14 µM |  |
| O=C(N/N=C/c1cc(Br)c(O)c(Br)c1O)c1ccc(-c2ccccc2C(F)(F)F)cc1 | 216% | 0.9 µM |  |
| O=C(N/N=C/c1cc(Br)c(O)c(Br)c1O)c1ccc(-c2ccccc2)cc1 | 246% | 1.7 µM |  |
| CS(=O)(=O)c1ccc2cc(C(=O)N/N=C/c3cc(Br)c(O)c(Br)c3O)ccc2c1 | 368% | 2.3 µM |  |
| COc1c(/C=N/NC(=O)c2ccc3cc(Br)ccc3c2)cc(Br)c(O)c1Br | 298% | 8.7 µM |  |
| O=C(N/N=C/c1cc(Br)c(O)c(Br)c1O)c1ccc2ccccc2c1 | 331% | 1.6 µM |  |
| COc1ccc2cc(C(=O)N/N=C/c3cc(Br)c(O)c(Br)c3O)ccc2c1 | 624% | 0.9 µM | Activity [5]: Active |
| O=C(N/N=C/c1cc(Br)c(O)c(Br)c1O)c1ccc(Cl)cc1 | 174% | 7 µM |  |
| O=C(N/N=C/c1cc(Br)c(O)c(Br)c1O)c1ccc(-c2ccccn2)cc1 | 467% | 2.3 µM |  |
| COc1c(Br)cc(/C=N/NC(=O)c2ccc(-c3ccccc3)cc2)c(O)c1Br | 242% | 28.1 µM |  |
| O=C(N/N=C/c1cc(Br)c(O)c(Br)c1O)c1ccc(C(F)(F)F)cc1 | 161% | 20.5 µM |  |
| COc1ccc(C(=O)Nc2ccccc2-c2cn3c(CN4CCNCC4)csc3n2)c(OC)c1 | 197% | 31 µM |  |
| COc1cc(C(=O)Nc2ccccc2-c2cn3c(CN4CCNCC4)csc3n2)cc(OC)c1OC | 271% | 1.8 µM | Activity [6]: inactive |
| O=C(N/N=C/c1cc(Br)c(O)c(Br)c1O)c1cccc(-c2ccccc2)c1 | 212% | 18.3 µM |  |
| O=C(Nc1ccccc1-c1cn2c(CN3CCNCC3)csc2n1)c1cnc2ccccc2c1 | 301% | 0.68 µM |  |
| O=C(Nc1ccccc1-c1cn2c(CN3CCNCC3)csc2n1)c1ccc2occc2c1 | 380% | 6.9 µM |  |
